Results: ChEMBL document CHEMBL2021764, “2-Aminothiophenes as building blocks in heterocyclic synthesis: synthesis and antimicrobial evaluation of a new class of pyrido[1,2-a]thieno[3,2-e]pyrimidine, quinoline and pyridin-2-one derivatives” (2012)

Key:
Assay type in all cases: functional
Pseudomonas aeruginosa [1] = test: Antibacterial activity against Pseudomonas aeruginosa 155250A at 100 mg/ml after 24 hrs by agar-well diffusion technique; conditions: read-out: DIZ
Summary of the method: (§1)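 The penicillin reference was applied at 100 mg ml^-1 in 4 mm wells on nutrient agar plates spread with 0.1 ml of each bacterial strain. Plates were incubated at 37 °C for 24 h, and inhibition zones were measured as the average of 3 replicas.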

Staphylococcus aureus [2] = test: Antibacterial activity against Staphylococcus aureus 155554A at 100 mg/ml after 24 hrs by agar-well diffusion technique; conditions: read-out: DIZ
Summary of the method: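 0.1 ml of the bacterial strain spread on nutrient agar. 4 mm wells were cut with a sterile cork borer and filled with test solution. Plates were incubated at 37 °C for 24 h. Inhibition zone diameters were measured around the wells, and the average of 3 replicas was recorded. Penicillin served as the antibacterial reference.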

Escherichia coli [3] = test: Antibacterial activity against Escherichia coli 124300 at 100 mg/ml after 24 hrs by agar-well diffusion technique; conditions: Escherichia coli, 124300, 24 h; read-out: DIZ; summary of the method: as §1
Serratia marcescens [4] = test: Antibacterial activity against Serratia marcescens 155449 at 100 mg/ml after 24 hrs by agar-well diffusion technique; conditions: Serratia marcescens, 155449, 24 h; read-out: DIZ; summary of the method: as §1
Bacillus subtilis [5] = test: Antibacterial activity against Bacillus subtilis 154921 at 100 mg/ml after 24 hrs by agar-well diffusion technique; conditions: Bacillus subtilis, 154921, 24 h; read-out: DIZ; summary of the method: as §1
Candida albicans [6] = test: Antifungal activity against Candida albicans 155965 at 100 mg/ml after 48 hrs by agar-well diffusion technique; conditions: Candida albicans, 155965, 48 h; read-out: DIZ
Summary of the method: (§2)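 0.1 ml of the yeast spread on potato dextrose agar. 4 mm wells were cut with a sterile cork borer and filled with test solution. Plates were incubated at 25 °C for 48 h. Inhibition zones around the wells were measured, and the mean of 3 replicas was recorded. Cycloheximide served as the antifungal reference.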

Saccharomyces cerevisiae [7] = test: Antifungal activity against Saccharomyces cerevisiae 156250 at 100 mg/ml after 48 hrs by agar-well diffusion technique; conditions: Saccharomyces cerevisiae, 156250, 48 h; read-out: DIZ; summary of the method: as §2
Pseudomonas aeruginosa [8] = test: Antibacterial activity against Pseudomonas aeruginosa 155250A at 1 mg/ml after 24 hrs by agar-well diffusion technique; conditions: read-out: DIZ
Summary of the method: (§3)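 Each bacterial strain (0.1 ml) was spread on nutrient agar, and 4 mm wells were cut with a sterile cork borer. Wells were loaded with test chemical at a final 1 mg ml^-1, then incubated at 37 °C for 24 h. Inhibition zone diameters around the wells were measured, averaged over 3 replicas.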

Serratia marcescens [9] = test: Antibacterial activity against Serratia marcescens 155449 at 1 mg/ml after 24 hrs by agar-well diffusion technique; conditions: Serratia marcescens, 155449, 24 h; read-out: DIZ; summary of the method: as §3
Escherichia coli [10] = test: Antibacterial activity against Escherichia coli 124300 at 1 mg/ml after 24 hrs by agar-well diffusion technique; conditions: Escherichia coli, 124300, 24 h; read-out: DIZ; summary of the method: as §3
Candida albicans [11] = test: Antifungal activity against Candida albicans 155965 at 1 mg/ml after 48 hrs by agar-well diffusion technique; conditions: Candida albicans, 155965, 48 h; read-out: DIZ
Summary of the method: (§4)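 Yeast (0.1 ml) was spread on potato dextrose agar, and 4 mm wells were cut with a sterile cork borer. Wells were loaded with test chemical at a final 1 mg ml^-1, then incubated at 25 °C for 48 h. Inhibition zones around the wells were measured, averaged over 3 replicas.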

Saccharomyces cerevisiae [12] = test: Antifungal activity against Saccharomyces cerevisiae 156250 at 1 mg/ml after 48 hrs by agar-well diffusion technique; conditions: Saccharomyces cerevisiae, 156250, 48 h; read-out: DIZ; summary of the method: as §4
Staphylococcus aureus [13] = test: Antibacterial activity against Staphylococcus aureus 155554A at 1 mg/ml after 24 hrs by agar-well diffusion technique; conditions: read-out: DIZ; summary of the method: as §3
Bacillus subtilis [14] = test: Antibacterial activity against Bacillus subtilis 154921 at 1 mg/ml after 24 hrs by agar-well diffusion technique; conditions: Bacillus subtilis, 154921, 24 h; read-out: DIZ; summary of the method: as §3

Row | Compound | zone of inhibition at 100000 µg/mL (Pseudomonas aeruginosa [1]) [mm] | zone of inhibition at 100000 µg/mL (Staphylococcus aureus [2]) [mm] | zone of inhibition at 100000 µg/mL (Escherichia coli [3]) [mm] | zone of inhibition at 100000 µg/mL (Serratia marcescens [4]) [mm] | zone of inhibition at 100000 µg/mL (Bacillus subtilis [5]) [mm] | zone of inhibition at 100000 µg/mL (Candida albicans [6]) [mm] | zone of inhibition at 100000 µg/mL (Saccharomyces cerevisiae [7]) [mm] | zone of inhibition at 1000 µg/mL (Pseudomonas aeruginosa [8]) [mm] | zone of inhibition at 1000 µg/mL (Serratia marcescens [9]) [mm] | zone of inhibition at 1000 µg/mL (Escherichia coli [10]) [mm] | zone of inhibition at 1000 µg/mL (Candida albicans [11]) [mm] | zone of inhibition at 1000 µg/mL (Saccharomyces cerevisiae [12]) [mm] | zone of inhibition at 1000 µg/mL (Staphylococcus aureus [13]) [mm] | zone of inhibition at 1000 µg/mL (Bacillus subtilis [14]) [mm]
1 | CC1(C)S[C@@H]2[C@H](NC(=O)Cc3ccccc3)C(=O)N2[C@H]1C(=O)O [PENICILLIN G] | 30 | 40 | 8.6 | 7 | 4.6 | – | – | – | – | – | – | – | – | –
2 | C[C@@H]1C[C@@H]([C@H](O)CC2CC(=O)NC(=O)C2)C(=O)[C@@H](C)C1 [CYCLOHEXIMIDE] | – | – | – | – | – | 0 | 40 | – | – | – | – | – | – | –
3 | N#Cc1c(-c2cccs2)c(C#N)c2[nH]c(=O)c3c(-c4ccc(Cl)cc4)csc3n2c1=N | – | – | – | – | – | – | – | 10.6 | 2.6 | 4 | 12 | 0 | 0 | 2
4 | N#Cc1c(-c2ccccc2)csc1NC(=O)c1ccc(-c2ccccc2)[nH]c1=O | – | – | – | – | – | – | – | 5.3 | 2 | 3.3 | 0 | 1.3 | 0 | 1.6
5 | CN(C)/C=C(\C#N)C(=O)Nc1scc(-c2ccccc2)c1C#N | – | – | – | – | – | – | – | 10.8 | 3.3 | 4 | 4 | 1.3 | 0 | 1.6
6 | COc1ccc(-c2c(C#N)c(=N)n3c([nH]c(=O)c4c(-c5ccc(Cl)cc5)csc43)c2C#N)cc1 | – | – | – | – | – | – | – | 13.1 | 4 | 4 | 0 | 0 | 0 | 2
